ChEMBL document CHEMBL2321824, “5-((1-Aroyl-1H-indol-3-yl)methylene)-2-thioxodihydropyrimidine-4,6(1H,5H)-diones as potential anticancer agents with anti-inflammatory properties” (2013)

Legend:
Format in all cases: functional
LOX IMVI = experiment: Cytotoxicity against human LOXIMVI cells; conditions: for CC50: read-out: LC50 (the source's name)
Summary of the method: (§1)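 Tested in the NCI 60 human tumor cell line panel (leukemia, NSCLC, colon, CNS, melanoma, ovarian, renal, prostate and breast lines) at five doses. A single-dose pre-screen at 10 μM selected which compounds went on. Effect was plotted against log10 drug concentration for each line. GI50 is the molar concentration giving 50% growth inhibition; LC50 is the concentration killing 50% of cells.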

HCT-116 = experiment: Cytotoxicity against human HCT116 cells; conditions: for CC50: read-out: LC50 (the source's name); summary of the method: as §1
OVCAR-3 = experiment: Cytotoxicity against human OVCAR3 cells; conditions: for CC50: read-out: LC50 (the source's name); summary of the method: as §1
SK-MEL-5 = experiment: Cytotoxicity against human SK-MEL-5 cells; summary of the method: as §1
HOP-62 = experiment: Cytotoxicity against human HOP62 cells; conditions: for CC50: read-out: LC50 (the source's name); summary of the method: as §1
CCRF-CEM = experiment: Cytotoxicity against human CCRF-CEM cells; conditions: for CC50: read-out: LC50 (the source's name); summary of the method: as §1
HCT-15 = experiment: Cytotoxicity against human HCT15 cells; conditions: for CC50: read-out: LC50 (the source's name); summary of the method: as §1
UACC-62 = experiment: Cytotoxicity against human UACC62 cells; conditions: for CC50: read-out: LC50 (the source's name); summary of the method: as §1
NCI/ADR-RES = experiment: Cytotoxicity against human NCI/ADR-RES cells; conditions: for CC50: read-out: LC50 (the source's name); summary of the method: as §1
K562 = experiment: Cytotoxicity against human K562 cells; summary of the method: as §1
DU-145 = experiment: Cytotoxicity against human DU145 cells; conditions: for CC50: read-out: LC50 (the source's name); summary of the method: as §1
M14 = experiment: Cytotoxicity against human M14 cells; summary of the method: as §1
SR = experiment: Cytotoxicity against human SR cells; summary of the method: as §1
SF-268 = experiment: Cytotoxicity against human SF268 cells; summary of the method: as §1
MDA-MB-435 = experiment: Cytotoxicity against human MDA-MB-435 cells; conditions: for CC50: read-out: LC50 (the source's name)
Summary of the method: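 Tested in the NCI 60 human tumor cell line panel (leukemia, NSCLC, colon, CNS, melanoma, ovarian, renal, prostate and breast lines) at five doses. A single-dose pre-screen at 10 μM selected which compounds went on. Effect was plotted against log10 drug concentration for each line.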

HL-60(TB) = experiment: Cytotoxicity against human HL-60(TB) cells; summary of the method: as §1
KM12 = experiment: Cytotoxicity against human KM12 cells; conditions: for CC50: read-out: LC50 (the source's name); summary of the method: as §1
SF-539 = experiment: Cytotoxicity against human SF539 cells; conditions: for CC50: read-out: LC50 (the source's name); summary of the method: as §1
U-251 = experiment: Cytotoxicity against human U251 cells; conditions: for CC50: read-out: LC50 (the source's name); summary of the method: as §1
HOP-92 = experiment: Cytotoxicity against human HOP92 cells; conditions: for CC50: read-out: LC50 (the source's name); summary of the method: as §1
UO-31 = experiment: Cytotoxicity against human UO31 cells; conditions: for CC50: read-out: LC50 (the source's name); summary of the method: as §1
MOLT-4 = experiment: Cytotoxicity against human MOLT4 cells; conditions: for CC50: read-out: LC50 (the source's name); summary of the method: as §1

SMILES	GI50 (LOX IMVI)	CC50 (LOX IMVI)	GI50 (HCT-116)	CC50 (HCT-116)	GI50 (OVCAR-3)	CC50 (OVCAR-3)	GI50 (CCRF-CEM)	CC50 (CCRF-CEM)	GI50 (HCT-15)	CC50 (HCT-15)	GI50 (NCI/ADR-RES)	CC50 (NCI/ADR-RES)	GI50 (K562)	GI50 (M14)	GI50 (SR)	GI50 (SF-268)	CC50 (MDA-MB-435)	GI50 (HL-60(TB))	GI50 (SF-539)	CC50 (SF-539)	also measured
COc1ccc2c(c1)c(C=C1C(=O)NC(=S)NC1=O)cn2C(=O)c1ccccc1Br	2.92 µM	47.9 µM	3.76 µM	> 100 µM	2.77 µM	33.1 µM	4 µM	> 100 µM	3.83 µM	89.9 µM	3.23 µM	> 100 µM	3.8 µM	3.52 µM	2.55 µM	3.86 µM	8.43 µM	3.24 µM	3 µM	57.8 µM	GI50 (SK-MEL-5): 3.47 µM; LC50 (SK-MEL-5): > 50 µM; GI50 (HOP-62): 3.59 µM; CC50 (HOP-62): 64.3 µM; GI50 (UACC-62): 3.38 µM; CC50 (UACC-62): 39.6 µM; LC50 (K562): > 100 µM; GI50 (DU-145): 3.01 µM; CC50 (DU-145): 53.6 µM; LC50 (M14): > 100 µM; LC50 (SR): > 100 µM; LC50 (SF-268): 52.2 µM; GI50 (MDA-MB-435): 1.77 µM; LC50 (HL-60(TB)): > 100 µM; GI50 (KM12): 3.87 µM; CC50 (KM12): 51.9 µM; GI50 (U-251): 3.09 µM; CC50 (U-251): 42.1 µM
O=C1NC(=S)NC(=O)C1=Cc1cn(C(=O)c2cccc3ccccc23)c2ccccc12	3.59 µM	> 100 µM	2.9 µM	> 100 µM	2.46 µM	> 100 µM	3.35 µM	> 100 µM	3.6 µM	58.6 µM	2.59 µM	> 100 µM	3.71 µM	3.22 µM	2.74 µM	3.68 µM	46.2 µM	3.36 µM	3.58 µM	55.6 µM	GI50 (HOP-92): 1.3 µM; CC50 (HOP-92): 44.8 µM; LC50 (K562): > 100 µM; GI50 (UO-31): 3.93 µM; CC50 (UO-31): > 100 µM; LC50 (M14): 9.23 µM; LC50 (SR): 44.8 µM; LC50 (SF-268): 50.7 µM; GI50 (MOLT-4): 3.49 µM; CC50 (MOLT-4): 79 µM; GI50 (MDA-MB-435): 1.91 µM; LC50 (HL-60(TB)): > 100 µM
COc1ccc2c(c1)c(C=C1C(=O)NC(=S)NC1=O)cn2C(=O)c1cccc2ccccc12	3.8 µM	> 100 µM	3.35 µM	> 100 µM	2.38 µM	20.9 µM	3.31 µM	> 100 µM	3.1 µM	> 100 µM	3.14 µM	> 100 µM	3.52 µM	1.91 µM	3.32 µM	2.3 µM	12 µM	3.47 µM	3.23 µM	> 100 µM	GI50 (HOP-92): 1.09 µM; CC50 (HOP-92): > 100 µM; LC50 (K562): > 100 µM; GI50 (UO-31): 3.72 µM; CC50 (UO-31): > 100 µM; LC50 (M14): > 100 µM; LC50 (SR): > 100 µM; LC50 (SF-268): > 100 µM; GI50 (MOLT-4): 3.95 µM; CC50 (MOLT-4): > 100 µM; GI50 (MDA-MB-435): 2.01 µM; LC50 (HL-60(TB)): > 100 µM
COc1ccc(C(=O)n2cc(C=C3C(=O)NC(=S)NC3=O)c3cc(OC)ccc32)cc1	1.86 µM	> 50 µM	1.95 µM	–	1.26 µM	> 50 µM	2.23 µM	> 50 µM	1.8 µM	> 50 µM	2.91 µM	–	2.55 µM	2.03 µM	1.45 µM	2.65 µM	3.86 µM	3.91 µM	2.56 µM	> 50 µM	GI50 (SK-MEL-5): 2.31 µM; GI50 (HOP-62): 3.12 µM; CC50 (HOP-62): > 50 µM; GI50 (UACC-62): 2.33 µM; CC50 (UACC-62): > 50 µM; GI50 (DU-145): 2.41 µM; CC50 (DU-145): > 50 µM; GI50 (KM12): 1.99 µM; CC50 (KM12): > 50 µM; GI50 (U-251): 1.93 µM; CC50 (U-251): > 50 µM
